# Measured values published in ChEMBL document CHEMBL4138193, “Novel indole and triazole based hybrid molecules exhibit potent anti-adipogenic and antidyslipidemic activity by activating Wnt3a/β-catenin pathway” (Eur J Med Chem, 2018).
# pIC50: −log10 of the molar value. Calls of active or inactive are those of the source. The calls are words filed in the database; no cut-off is given here.
# How the values were obtained:
# 3T3-L1 [1] = assay: Anti-adipogenic activity in mouse differentiated 3T3L1 cells assessed as inhibition of adipogenesis at 20 uM after 20 mins by Oil Red O staining based assay; assay type: functional
# Outline: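 3T3-L1 preadipocytes given 20 µM compound with differentiation media. Oil red O stain (20 min) extracted, absorbance at 492 nm measured against MDI+ control, n=3, mean ± SD, Student t test.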
# 3T3-L1 [2] = assay: Anti-adipogenic activity in mouse 3T3L1 cells assessed as inhibition of adipogenesis after 20 mins by Oil Red O staining based assay; assay type: functional, cell-based; conditions: 3T3-L1, 20 min
# Outline: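 3T3-L1 preadipocytes differentiated with compound at 0.1, 1, 3, 10, 30, 100 and 300 µM. Oil red O absorbance read at 492 nm, concentrations log-transformed and fitted by non-linear regression to give IC50. Two to three independent experiments, mean ± SEM.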
# Syrian golden hamster [3] = assay: Induction of reverse cholestrol transport in high fat diet-induced dyslipidemia Syrian Golden hamster model assessed as increase in LCAT mRNA expression in liver at 100 mg/kg, po administered for 1 week by qRT-PCR analysis; assay type: functional, organism-based; conditions: Mesocricetus auratus
# Syrian golden hamster [4] = assay: Induction of reverse cholestrol transport in high fat diet-induced dyslipidemia Syrian Golden hamster model assessed as increase in SCARB1 mRNA expression in liver at 100 mg/kg, po administered for 1 week by qRT-PCR analysis; assay type: functional, organism-based; conditions: Mesocricetus auratus
# Syrian golden hamster [5] = assay: Induction of reverse cholestrol transport in high fat diet-induced dyslipidemia Syrian Golden hamster model assessed as decrease in NPCL1 mRNA expression in liver at 100 mg/kg, po administered for 1 week by qRT-PCR analysis; assay type: functional, organism-based; conditions: Mesocricetus auratus
# Syrian golden hamster [6] = assay: Induction of reverse cholestrol transport in high fat diet-induced dyslipidemia Syrian Golden hamster model assessed as decrease in CYP7A1 mRNA expression in liver at 100 mg/kg, po administered for 1 week by qRT-PCR analysis; assay type: functional, organism-based; conditions: Mesocricetus auratus
# Syrian golden hamster [7] = assay: Induction of reverse cholestrol transport in high fat diet-induced dyslipidemia Syrian Golden hamster model assessed as decrease in CETP mRNA expression in liver at 100 mg/kg, po administered for 1 week by qRT-PCR analysis; assay type: functional, organism-based; conditions: Mesocricetus auratus
# Syrian golden hamster [8] = assay: Induction of reverse cholestrol transport in high fat diet-induced dyslipidemia Syrian Golden hamster model assessed as increase in ABCA1 mRNA expression in eWAT at 100 mg/kg, po administered for 1 week by qRT-PCR analysis; assay type: functional, organism-based; conditions: Mesocricetus auratus
# Syrian golden hamster [9] = assay: Induction of reverse cholestrol transport in high fat diet-induced dyslipidemia Syrian Golden hamster model assessed as increase in ABCG8 mRNA expression in eWAT at 100 mg/kg, po administered for 1 week by qRT-PCR analysis; assay type: functional, organism-based; conditions: Mesocricetus auratus
# Syrian golden hamster [10] = assay: Induction of reverse cholestrol transport in high fat diet-induced dyslipidemia Syrian Golden hamster model assessed as increase in ABCG5 mRNA expression in eWAT at 100 mg/kg, po administered for 1 week by qRT-PCR analysis; assay type: functional, organism-based; conditions: Mesocricetus auratus
compound,measurement,setting,value
Cc1ccc(S(=O)(=O)N(Cc2ccc(F)cc2)Cc2cccc(F)c2F)cc1,inhibition at 20 µM,3T3-L1 [1],-97.7%
Cc1ccc(S(=O)(=O)n2cc(CN(Cc3cn(Cc4cc(F)ccc4F)nn3)S(C)(=O)=O)c3ccccc32)cc1,inhibition at 20 µM,3T3-L1 [1],3.4%
O=C(N(Cc1ccc(F)cc1)Cc1cccc(F)c1F)C(F)(F)F,inhibition at 20 µM,3T3-L1 [1],-39.8%
Cc1ccc(S(=O)(=O)N(Cc2ccccc2)Cc2cccc(F)c2F)cc1,inhibition at 20 µM,3T3-L1 [1],-35.7%
Cc1ccc(S(=O)(=O)N(Cc2cn(Cc3ccccc3)nn2)Cc2cn(S(=O)(=O)c3ccc(C)cc3)c3ccccc23)cc1,inhibition at 20 µM,3T3-L1 [1],3.4%
Cc1ccc(S(=O)(=O)n2c(CN(Cc3cn(Cc4ccc(F)cc4F)nn3)S(C)(=O)=O)c(C)c3ccccc32)cc1,inhibition at 20 µM,3T3-L1 [1],-20.8%
Cc1ccc(S(=O)(=O)n2cc(CNCc3cccc(F)c3F)c3ccccc32)cc1,inhibition at 20 µM,3T3-L1 [1],46%
same,pIC50,3T3-L1 [2],4.52
Cc1ccc(S(=O)(=O)N(Cc2cn(Cc3ccc(F)cc3F)nn2)Cc2c(C)c3ccccc3n2S(=O)(=O)c2ccc(C)cc2)cc1,inhibition at 20 µM,3T3-L1 [1],-22%
Cc1ccc(S(=O)(=O)N(Cc2cccc(F)c2F)Cc2cn(S(=O)(=O)c3ccc(C)cc3)c3ccccc23)cc1,inhibition at 20 µM,3T3-L1 [1],-13.9%
CC(=O)N(Cc1cn(Cc2cccc(F)c2F)nn1)Cc1cn(S(=O)(=O)c2ccc(C)cc2)c2ccccc12,inhibition at 20 µM,3T3-L1 [1],39.5%
same,pIC50,3T3-L1 [2],5.04
O=S(=O)(c1ccc(F)cc1)n1cc(CNCc2cccc(F)c2F)c2ccccc21,inhibition at 20 µM,3T3-L1 [1],21%
same,pIC50,3T3-L1 [2],4.91
Cc1ccc(S(=O)(=O)n2cc(CN(Cc3cccc(F)c3F)C(=O)C(F)(F)F)c3ccccc32)cc1,inhibition at 20 µM,3T3-L1 [1],-5.5%
Cc1ccc(S(=O)(=O)n2cc(CN(Cc3cn(Cc4ccc(F)cc4)nn3)S(C)(=O)=O)c3ccccc32)cc1,inhibition at 20 µM,3T3-L1 [1],-19.5%
Cc1ccc(S(=O)(=O)N(Cc2cccc(F)c2F)Cc2cn(S(=O)(=O)c3ccc(F)cc3)c3ccccc23)cc1,inhibition at 20 µM,3T3-L1 [1],-35%
CC(=O)N(Cc1cccc(F)c1F)Cc1cn(S(=O)(=O)c2ccc(F)cc2)c2ccccc12,inhibition at 20 µM,3T3-L1 [1],25.8%
same,pIC50,3T3-L1 [2],4.97
Cc1ccc(S(=O)(=O)n2cc(CN(Cc3cn(Cc4ccccc4)nn3)S(=O)(=O)c3ccccc3)c3ccccc32)cc1,inhibition at 20 µM,3T3-L1 [1],-18%
Cc1ccc(S(=O)(=O)N(Cc2cn(Cc3ccccc3)nn2)Cc2c(-c3ccccc3)c3ccccc3n2S(=O)(=O)c2ccc(C)cc2)cc1,inhibition at 20 µM,3T3-L1 [1],0.03%
Fc1cccc(CNCc2c[nH]c3ccccc23)c1F,inhibition at 20 µM,3T3-L1 [1],-1.7%
O=S(=O)(c1ccc(F)cc1)N(Cc1cccc(F)c1F)Cc1cn(S(=O)(=O)c2ccc(F)cc2)c2ccccc12,inhibition at 20 µM,3T3-L1 [1],-20%
COc1ccc(Cn2cc(CN(Cc3cn(S(=O)(=O)c4ccc(C)cc4)c4ccccc34)S(=O)(=O)c3ccc(C)cc3)nn2)c(OC)c1OC,inhibition at 20 µM,3T3-L1 [1],-18%
COc1cc(Cn2cc(CN(Cc3c(-c4ccccc4)c4ccccc4n3S(=O)(=O)c3ccc(C)cc3)S(=O)(=O)c3ccc(C)cc3)nn2)cc(OC)c1OC,inhibition at 20 µM,3T3-L1 [1],-10.9%
Cc1ccc(S(=O)(=O)n2cc(CN(Cc3cn(Cc4cccc(F)c4F)nn3)C(=O)C(F)(F)F)c3ccccc32)cc1,inhibition at 20 µM,3T3-L1 [1],31.9%
same,pIC50,3T3-L1 [2],4.72
Cc1ccc(S(=O)(=O)N(Cc2cn(Cc3ccccc3)nn2)Cc2c(C)c3ccccc3n2S(=O)(=O)c2ccc(C)cc2)cc1,inhibition at 20 µM,3T3-L1 [1],-5.9%
Cc1ccc(S(=O)(=O)n2cc(CN(Cc3cn(Cc4cc(F)ccc4F)nn3)S(=O)(=O)c3ccccc3)c3ccccc32)cc1,inhibition at 20 µM,3T3-L1 [1],-6.5%
Cc1ccc(S(=O)(=O)n2cc(CN(Cc3ccccc3)Cc3cccc(F)c3F)c3ccccc32)cc1,inhibition at 20 µM,3T3-L1 [1],-13.1%
COc1cc(OC)c(Cn2cc(CN(Cc3cn(S(=O)(=O)c4ccc(C)cc4)c4ccccc34)S(=O)(=O)c3ccc(C)cc3)nn2)c(OC)c1,inhibition at 20 µM,3T3-L1 [1],-22%
O=C(N(Cc1cccc(F)c1F)Cc1cn(S(=O)(=O)c2ccc(F)cc2)c2ccccc12)C(F)(F)F,inhibition at 20 µM,3T3-L1 [1],-52.3%
Cc1ccc(S(=O)(=O)n2cc(CN(Cc3cn(Cc4ccc(F)cc4)nn3)S(=O)(=O)c3ccccc3)c3ccccc32)cc1,inhibition at 20 µM,3T3-L1 [1],-21%
CC(=O)N(Cc1cccc(F)c1F)Cc1cn(S(=O)(=O)c2ccc(C)cc2)c2ccccc12,inhibition at 20 µM,3T3-L1 [1],57.5%
same,pIC50,3T3-L1 [2],4.76
Cc1ccc(S(=O)(=O)N(Cc2cn(Cc3ccc(F)cc3)nn2)Cc2c(-c3ccccc3)c3ccccc3n2S(=O)(=O)c2ccc(C)cc2)cc1,inhibition at 20 µM,3T3-L1 [1],-7.6%
Cc1ccc(S(=O)(=O)n2cc(CN(Cc3cccc(F)c3F)S(C)(=O)=O)c3ccccc32)cc1,inhibition at 20 µM,3T3-L1 [1],-3.3%
O=S(=O)(c1ccc(F)cc1)N(Cc1ccccc1)Cc1cccc(F)c1F,inhibition at 20 µM,3T3-L1 [1],-81.9%
CC(C)OC(=O)C(C)(C)Oc1ccc(C(=O)c2ccc(Cl)cc2)cc1,Activity,Syrian golden hamster [3],Active
same,Activity,Syrian golden hamster [4],Active
same,Activity,Syrian golden hamster [5],Active
same,Activity,Syrian golden hamster [6],Active
same,Activity,Syrian golden hamster [7],Active
same,Activity,Syrian golden hamster [8],Active
same,Activity,Syrian golden hamster [9],Active
same,Activity,Syrian golden hamster [10],Active
Cc1ccc(S(=O)(=O)N(Cc2cn(Cc3ccccc3Cl)nn2)Cc2cn(S(=O)(=O)c3ccc(C)cc3)c3ccccc23)cc1,inhibition at 20 µM,3T3-L1 [1],-4.8%
COc1ccc(Cn2cc(CN(Cc3cn(S(=O)(=O)c4ccc(C)cc4)c4ccccc34)S(=O)(=O)c3ccc(C)cc3)nn2)cc1,inhibition at 20 µM,3T3-L1 [1],1%
Cc1ccc(S(=O)(=O)N(Cc2cn(Cc3ccc(F)cc3F)nn2)Cc2cn(S(=O)(=O)c3ccc(C)cc3)c3ccccc23)cc1,inhibition at 20 µM,3T3-L1 [1],12.3%
COc1ccc(Cn2cc(CN(Cc3cn(S(=O)(=O)c4ccc(C)cc4)c4ccccc34)S(=O)(=O)c3ccc(C)cc3)nn2)c(OC)c1,inhibition at 20 µM,3T3-L1 [1],7.6%
Fc1cccc(CNCc2ccccc2)c1F,inhibition at 20 µM,3T3-L1 [1],-38.5%
Fc1ccc(CNCc2cccc(F)c2F)cc1,inhibition at 20 µM,3T3-L1 [1],-53.4%
